For 21 compounds, IC50 and Change results are on record in ChEMBL document CHEMBL1124933, “Benzodiazepine receptor binding activity of 8-substituted-9-(3-substituted-benzyl)-6-(dimethylamino)-9H-purines” (J Med Chem, 1990).

Assay [1] addresses GABA-A receptor; anion channel. Briefly: Inhibition of specific binding of 1.5 nM [3H]diazepam to rat brain benzodiazepine receptors.
Assay [2] has as its system Rattus norvegicus. The assay is described as follows: Percent change in Geller-Seifter conflict schedule was determined in Long-Evans rats after (po) administration of gavage of 25 mg/kg. In kind it is functional. An outline of the steps:
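Long-Evans rats on a modified Geller-Seifter operant conflict schedule, with conflict-period responding scored. Compounds given by oral gavage as a 0.5% methylcellulose suspension at 25 mg/kg. Chlordiazepoxide reference given at 20 mg/kg.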

In assay [1], `CN(C)c1ncnc2c1nc(Br)n2Cc1cccc(NS(C)(=O)=O)c1` registered an IC50 of 1.5 µM.

In the case of `CN(C)c1ncnc2c1nc(O)n2Cc1cccc(NC=O)c1`, the IC50 in assay [1] was found to be 0.13 µM. Besides, in assay [2], the Change is -15%.

The compound `CNc1nc2c(N(C)C)ncnc2n1Cc1cccc(NC=O)c1` yielded a half-inhibitory concentration (IC50) in assay [1] of 0.36 µM.

With `CN(C)c1ncnc2c1nc(O)n2Cc1cccc(N)c1`, the IC50 in assay [1] was 1.8 µM.

`CN(C)c1ncnc2c1nc(N(C)C)n2Cc1cccc(NC=O)c1` gave a half-inhibitory concentration (IC50) in assay [1] of 0.11 µM. In addition, the Change in assay [2] came out at 0%.

For the compound `CNc1nc2c(N(C)C)ncnc2n1Cc1ccccc1`, the IC50 in assay [1] was 17 µM.

In turn, `CN(C)c1ncnc2c1ncn2Cc1cccc(NC=O)c1` displayed an IC50 in assay [1] of 0.034 µM. Also, the Change in assay [2] was -2%.

`CN(C)c1ncnc2c1nc(Cl)n2Cc1cccc(N)c1` displayed an IC50 in assay [1] of 0.19 µM. The Change in assay [2] came out at 15%.

In turn, `COC(=O)Nc1cccc(Cn2c(Br)nc3c(N(C)C)ncnc32)c1` registered an IC50 in assay [1] of 5.3 µM.

Consider `COc1nc2c(N(C)C)ncnc2n1Cc1cccc(N)c1`, for which, in assay [1], the IC50 came to 1 µM. Moreover, the Change in assay [2] is recorded as 13%.

`CN(C)c1ncnc2c1nc(N(C)C)n2Cc1ccccc1`: the IC50 in assay [1] is 5.7 µM.

Turning to `COc1nc2c(N(C)C)ncnc2n1Cc1ccccc1`, in assay [1], the 50% inhibitory concentration (IC50) turned out to be 5.4 µM.

As for `CNc1nc2c(N(C)C)ncnc2n1Cc1cccc(N)c1`, in assay [1], the IC50 amounted to 7.3 µM.

The compound `CN(C)c1ncnc2c1nc(Br)n2Cc1cccc(NC=O)c1` had an IC50 in assay [1] of 0.011 µM. Further, the Change in assay [2] came to 9%.

As for `CN(C)c1ncnc2c1nc(N(C)C)n2Cc1cccc(N)c1`, the half-inhibitory concentration (IC50) in assay [1] stood at 0.6 µM. Besides, the Change in assay [2] is -3%.

In the case of `Cc1nc2c(N(C)C)ncnc2n1Cc1ccccc1`, the IC50 in assay [1] amounted to 8.5 µM.

In assay [1], `CN(C)c1ncnc2c1nc(Br)n2Cc1cccc(N)c1` registered an IC50 of 0.11 µM. The Change in assay [2] turned out to be 2%.

As for `CC(=O)Nc1cccc(Cn2c(Br)nc3c(N(C)C)ncnc32)c1`, the IC50 in assay [1] was determined as 0.84 µM. In addition, the Change in assay [2] is given as 3%.

As for `CN(C)c1ncnc2c1nc(Br)n2Cc1ccccc1`, the 50% inhibitory concentration (IC50) in assay [1] was 3 µM.

`CN(C)c1ncnc2c1nc(Br)n2Cc1cccc(NC(N)=O)c1` returned an IC50 in assay [1] of 0.025 µM. Besides, in assay [2], the Change is given as 9%.

As for `CN(C)c1ncnc2c1nc(Br)n2Cc1cccc(NC(=O)c2ccccc2)c1`, the IC50 in assay [1] amounted to 8 µM.
